Test results: PMC5014453 (Molecular Therapy. Nucleic Acids, 2016)

Legend:
[1] = tested on: HBV (pUC18-HBV1.3 hydrodynamic injection); assay: Anti-HBV assay in an acute hepatitis B mouse model; type: in vivo, BALB/c mice; conditions: acute hepatitis B mice, real-time PCR, n = 5; Tat-PNA-DR 5.05 mg/kg, 3TC 0.5 mg/kg
[2] = tested on: HBV DNA and RNA in HepG2.2.15 cells; assay: Southern and northern blot of intracellular HBV DNA and RNA in HepG2.2.15 cells; type: cell-based, Hepatitis B virus; conditions: southern blot, 48 hours, 3TC 20 μmol/l
Summary of the method: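 HepG2.2.15 cells grown in DMEM with 10% FBS, penicillin and streptomycin at 37 °C, 5% CO2, then exposed to test compound; 3TC control at 20 μmol/l. Total RNA TRIzol-extracted, run on 1.5% formaldehyde agarose gel, HBV RNAs probed with the DIG probe also used for Southern blot; GAPDH DIG probe as internal control.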

[3] = tested on: HBV proteins in HepG2.2.15 cells; assay: Western blot of intracellular HBV proteins in HepG2.2.15 cells; type: cell-based, Hepatitis B virus; conditions: HepG2.2.15 cell lysates, 3TC 20 μmol/l

Nc1ccn([C@@H]2CS[C@H](CO)O2)c(=O)n1 [3TC, lamivudine]
average HBV DNA concentration in serum [1]: 1.2 × 10^4 copies/ml
intracellular HBV DNA [2]: clearly inhibited the synthesis of HBV DNA
intracellular HBV protein levels (HBsAg, HBV core protein, x protein, RT) [3]: did not affect the expression of any HBV viral proteins
